Entries after “also recorded” stand apart in the source; their conditions may differ.
Columns and labels:
b’ domain of PDI = b’ domain of PDI (Homo sapiens, UniProt P07237); test: ANS spectral scan; type: binding; conditions: 5 μM PDI, 100 μM compound
Method in brief: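 Human PDI was preincubated with 100 μM compound or matching DMSO in TBS at 37 °C for 1 h. ANS was then added, followed by 20 min in the dark at 25 °C. Fluorescence spectrum: Ex 370 nm, Em 400–700 nm.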

PDI [1] = molecular target: T1, PDI (Homo sapiens, UniProt P07237); test: PDI reductase assay; type: biochemical; conditions: for fold reduction of potency: replacing the nitrile in BAP2 (6) and 32 with a trifluoromethyl group; for PDI inhibitory activity (in words): PDI reductase assay
T1 sequence (P07237 18-508): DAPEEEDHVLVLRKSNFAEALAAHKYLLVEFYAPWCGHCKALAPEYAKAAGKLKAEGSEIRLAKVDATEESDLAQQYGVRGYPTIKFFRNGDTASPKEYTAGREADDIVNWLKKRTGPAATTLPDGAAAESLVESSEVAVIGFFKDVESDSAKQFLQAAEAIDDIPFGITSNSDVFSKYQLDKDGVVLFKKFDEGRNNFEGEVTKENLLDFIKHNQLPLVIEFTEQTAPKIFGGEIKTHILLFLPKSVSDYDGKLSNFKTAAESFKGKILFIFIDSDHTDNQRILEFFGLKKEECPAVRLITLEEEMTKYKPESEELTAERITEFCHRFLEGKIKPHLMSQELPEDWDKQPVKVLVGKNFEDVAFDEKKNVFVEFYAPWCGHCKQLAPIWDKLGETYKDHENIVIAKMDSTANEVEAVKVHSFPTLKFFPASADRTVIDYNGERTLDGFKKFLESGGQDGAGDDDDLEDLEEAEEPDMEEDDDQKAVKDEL
Method in brief: (§1)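 N-terminal His-tagged human PDI was expressed in E. coli BL21(DE3) pLysS with 1 mM IPTG for 4 h at 37 °C. It was purified on Ni-NTA and dialyzed into 100 mM sodium phosphate, 2 mM EDTA, pH 7.0. PDI (0.4 μM) was preincubated 1 h with compound in phosphate/EDTA buffer with 8 μM DTT. DTT (500 μM) and bovine insulin (130 μM) were then added at room temperature. Aggregation was read at 620 nm. Percent activity came from the 0–80 min change, corrected for DTT alone.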

GBM cell = test: Combination with As2O3, GBM cell proliferation; type: cell-based
MMP9 = test: Western blot of cell lysates, MMP9; type: cell-based, human; conditions: U87MG cells, 10 μM (PACMA31 0.25 μM), 48 hours
Method in brief: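 Treated U87MG cells were lysed by sonication in Tris/NaCl/Triton X-100/SDS buffer (pH 7.4) and spun at 13,500×g, 4 °C, 10 min. Protein was quantified by BCA. 30 μg per lane ran on 10% gels and transferred to PVDF. Primary antibodies were applied overnight at 4 °C. Fluorescent secondaries were imaged.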

A172 cells = test: Transwell migration assay; type: cell-based, human; conditions: 4 hours
Method in brief: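 Treated A172 cells (1 x 10^5) were seeded into inserts with 8.0 µm PET membranes in serum-free medium. The lower well held DMEM with 10% FBS, and FBS-free wells served as control. After 4 h, cells were Giemsa-stained and 5 fields per well were imaged at 10X.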

wild-type PDI = wild-type PDI (Homo sapiens, UniProt P07237); test: Thermal shift assay, wild-type PDI; type: binding; conditions: for stabilization of PDI to thermal denaturation: 100 μM; for increase of melting temperature: recombinant PDI, dose-dependent, up to 100 μM
wild-type PDI, sequence (P07237 18-508): as above
Method in brief: (§2)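 Purified PDI (wild-type, C53S/C397S or H256A; 0.5 mg/mL in 50 mM Tris, pH 7.0) was mixed with compound in DMSO and ROX dye. Samples were heated from 25 to 99 °C at 1 °C/min. Boltzmann melting temperature was compared with the 5% DMSO control.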

U87MG cells = test: Bromouridine RNA sequencing; type: cell-based, human; conditions: 10 μM compound 18, U87MG cells, 4 hours
Method in brief: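 U87MG cells exposed to test compound or DMSO for 4 h, with 2 mM bromouridine added for the last 30 min. Total RNA was TRIzol-extracted, and Bru-labelled RNA was captured on anti-BrdU antibody magnetic beads, then sequenced. Reads were mapped to hg19. Genes were filtered to size >300 bp and mean RPKM >0.5, and ranked by transcription fold change versus control for pre-ranked GSEA.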

H256A PDI [2] = molecular target: T2, H256A PDI (Homo sapiens, UniProt P07237, H256A); test: Thermal shift assay, H256A PDI; type: binding; conditions: 100 μM
T2 sequence (P07237 18-508 H256A): as the sequence (P07237 18-508) above, with H239A counted along it
Method in brief: as §2

PDI [3] = molecular target: T1, PDI; test: PDI reductase assay after competition with N-acetyl cysteine; type: biochemical; conditions: compound 40 μM; 0, 1, 2 or 5 mM NAC
Method in brief: as §1

H256A PDI [4] = molecular target: T2, H256A PDI; test: PDI reductase assay, H256A mutant PDI; type: biochemical; conditions: 10 μM
Method in brief: as §1

C53S/C397S PDI = C53S/C397S PDI (Homo sapiens, UniProt P07237, C397S/C53S); test: Thermal shift assay, C53S/C397S PDI; type: binding; conditions: 100 μM
C53S/C397S PDI, sequence (P07237 18-508 C53S/C397S): as the sequence (P07237 18-508) above, with C36S, C380S counted along it
Method in brief: as §2

[5] = tested on: HFF-1 normal human fibroblast cells; test: MTT assay in normal fibroblasts; type: cell-based; conditions: potency in NU04 versus HFF-1 cells
MMP2 = test: Gelatin zymography and Western blot of conditioned media; type: cell-based, human; conditions: U87MG cells, 10 μM (PACMA31 0.25 μM), 48 hours
Method in brief: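 U87MG cells (0.5 x 10^6/well) attached overnight and were serum-starved 12 h before treatment. Cleared conditioned media (5 µg protein) ran on 10% SDS-PAGE with 0.1% gelatin. Gels were washed in 2.5% Triton X-100 Tris/CaCl2/ZnCl2 buffer, incubated overnight at 37 °C, then Coomassie R-250 stained and destained. Cleaved MMP2 in media was also assessed by Western blot.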

D54 cells = test: Clonogenic survival assay with ionizing radiation; type: cell-based; conditions: 1 μM, 0-6 Gy
Method in brief: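 D54 monolayer cells (37 °C, 5% CO2, mycoplasma-tested, STR-authenticated) were irradiated at 0, 1, 2, 4 or 6 Gy and plated immediately at 200, 200, 400, 600 and 1000 cells/well. Test compounds (1 μM), reference inhibitor (0.05 μM) or DMSO were added. After 10–12 days, colonies were stained with 0.1% crystal violet.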

b’ domain of PDI, sequence (P07237 18-508): as the sequence (P07237 18-508) above

## COc1ccc(C(=O)/C=C/c2cccc(C#N)c2)cc1 [Compound 8, (E)-3-(3-(4-Methoxyphenyl)-3-oxoprop-1-en-1-yl)benzonitrile]
b’ domain of PDI
  effect on ANS fluorescence: did not hinder dye fluorescence

## N#Cc1cccc(/C=C/C(=O)c2ccc(Br)cc2)c1 [Compound 10, (E)-3-(3-(4-Bromophenyl)-3-oxoprop-1-en-1-yl)benzonitrile]
PDI [1]; replacement of the hydroxyl group (6) with bromine
  fold decrease in the inhibition of PDI activity: 2 fold

## N#Cc1cccc(/C=C/C(=O)c2ccc(S(N)(=O)=O)cc2)c1 [Compound 13, (E)-4-(3-(3-Cyanophenyl)acryloyl)benzenesulfonamide]
GBM cell
  inhibition of GBM cell proliferation in combination with As2O3: synergistically

## CN(C)S(=O)(=O)c1ccc(C(=O)/C=C/c2cccc(C#N)c2)cc1 [Compound 14, (E)-4-(3-(3-Cyanophenyl)acryloyl)-N,N-dimethylbenzenesulfonamide]
GBM cell
  inhibition of GBM cell proliferation in combination with As2O3: synergistically

## CCN(CC)S(=O)(=O)c1ccc(C(=O)/C=C/c2cccc(C#N)c2)cc1 [Compound 15, (E)-4-(3-(3-Cyanophenyl)acryloyl)-N,N-diethylbenzenesulfonamide]
GBM cell
  inhibition of GBM cell proliferation in combination with As2O3: synergistically

## CCCCCN(CCCCC)S(=O)(=O)c1ccc(C(=O)/C=C/c2cccc(C#N)c2)cc1 [Compound 18, (E)-4-(3-(3-Cyanophenyl)acryloyl)-N,N-dipentylbenzenesulfonamide]
MMP9
  MMP9 expression: decreased
A172 cells; 10 μM
  transwell migration: inhibited migration
A172 cells; 30 μM
  transwell migration: inhibited migration
wild-type PDI
  stabilization of PDI to thermal denaturation: did not stabilize PDI
U87MG cells
  Fold Change in transcription, AKAP5: −3.4
  Fold Change in transcription, ANKRD36B: −2.8
  Fold Change in transcription, BARD1: −2.3
  Fold Change in transcription, BBS10: −2.3
  Fold Change in transcription, CCNA2: −2.3
  Fold Change in transcription, CHSY3: −2.6
  Fold Change in transcription, DUT: −2.3
  Fold Change in transcription, FBXO43: −2.7
  Fold Change in transcription, FPGT: −2.3
  Fold Change in transcription, HIST1H2BC: −2.3
  Fold Change in transcription, KCTD4: −2.8
  Fold Change in transcription, LYPD6: −3.1
  Fold Change in transcription, MYBL1: −2.6
  Fold Change in transcription, SLITRK5: −3.6
  Fold Change in transcription, ST8SIA4: −3.1
  Fold Change in transcription, ZNF404: −2.7

## N#Cc1cccc(/C=C/C(=O)c2cnccn2)c1 [Compound 29, (E)-3-(3-Oxo-3-(pyrazin-2-yl)prop-1-en-1-yl)benzonitrile]
b’ domain of PDI
  effect on ANS fluorescence: did not hinder dye fluorescence

## COC(=O)c1cccc(/C=C/C(=O)c2cccc(O)c2)c1 [Compound 46, Methyl-(E)-3-(3-(3-hydroxyphenyl)-3-oxoprop-1-en-1-yl)benzoate]
H256A PDI [2]
  stabilization (thermal shift) in the H256A mutant: not abolished
wild-type PDI
  increase of melting temperature: more than 1 °C
PDI [3]
  activity after competition with N-acetyl cysteine (NAC): abolished by 5 mM NAC, but not by lower concentrations
H256A PDI [4]
  activity against H256A mutant PDI: abolished upon mutation
C53S/C397S PDI
  stabilization (thermal shift) in the C53S/C397S mutant: not abolished

## O=C(/C=C/c1cccc(C(F)(F)F)c1)c1ccc(O)cc1 [Compound 55, (E)-1-(4-Hydroxyphenyl)-3-(3-(trifluoromethyl)phenyl)prop-2-en-1-one]
PDI [1]
  fold reduction of potency: 2 to 4 fold

## O=C(/C=C/c1ccc(C(F)(F)F)cc1)c1ccc(O)cc1 [Compound 57, (E)-1-(4-Hydroxyphenyl)-3-(4-(trifluoromethyl)phenyl)prop-2-en-1-one]
PDI [1]
  fold reduction of potency: 2 to 4 fold

## CCCCCN(CCCCC)S(=O)(=O)c1ccc(C(=O)/C=C/c2cccc(O)c2)cc1 [Compound 59, (E)-4-(3-(3-Hydroxyphenyl)acryloyl)-N,N-dipentylbenzenesulfonamide]
H256A PDI [2]
  stabilization (thermal shift) in the H256A mutant: not abolished
MMP9
  MMP9 expression: decreased
A172 cells; 30 μM
  transwell migration: inhibited migration
wild-type PDI
  increase of melting temperature: more than 1 °C
[5]
  Fold Difference: 3.8
PDI [3]
  activity after competition with N-acetyl cysteine (NAC): abolished by 5 mM NAC, but not by lower concentrations
H256A PDI [4]
  activity against H256A mutant PDI: active against the H256A mutant; also recorded: not His256-dependent
b’ domain of PDI
  effect on ANS fluorescence: competes with ANS
C53S/C397S PDI
  stabilization (thermal shift) in the C53S/C397S mutant: not abolished

## O=C(/C=C/c1ccc(-c2cccnc2)cc1)c1cccc(O)c1 [Compound 68, (E)-1-(3-Hydroxyphenyl)-3-(4-(pyridin-3-yl)phenyl)prop-2-en-1-one]
H256A PDI [2]
  stabilization (thermal shift) in the H256A mutant: not abolished
MMP9
  MMP9 expression: decreased
MMP2
  MMP2 activity and secretion: inhibit MMP2 activity and secretion
wild-type PDI
  increase of melting temperature: more than 1 °C
PDI [3]
  activity after competition with N-acetyl cysteine (NAC): unaffected by up to 5 mM NAC
D54 cells
  synergy with ionizing radiation (IR): synergized with IR
H256A PDI [4]
  activity against H256A mutant PDI: abolished upon mutation
C53S/C397S PDI
  stabilization (thermal shift) in the C53S/C397S mutant: not abolished

## O=C(/C=C/c1ccc(-c2ccncc2)cc1)c1cccc(O)c1 [Compound 69, (E)-1-(3-Hydroxyphenyl)-3-(4-(pyridin-4-yl)phenyl)prop-2-en-1-one]
wild-type PDI
  stabilization of PDI to thermal denaturation: did not stabilize PDI

## O=C(/C=C/c1ccc(O)cc1)c1ccccc1O [NC587]
PDI [1]
  PDI inhibitory activity (in words): inactive

## O=C(/C=C/c1ccccc1O)c1ccccc1O [NC588]
PDI [1]
  PDI inhibitory activity (in words): inactive

## O=C(/C=C/c1cccc(O)c1)c1ccccc1O [NC589]
PDI [1]
  PDI inhibitory activity (in words): inactive

## C[C@]12CC[C@@H]3c4ccc(O)cc4CC[C@H]3[C@@H]1CC[C@@H]2O [estradiol, reference compound]
H256A PDI [2]
  stabilization (thermal shift) in the H256A mutant: abolished
wild-type PDI
  stabilization of PDI to thermal denaturation: stabilizes PDI to thermal denaturation
  increase of melting temperature: more than 1 °C
C53S/C397S PDI
  stabilization (thermal shift) in the C53S/C397S mutant: but not the C53S/C397S mutant

From PMC8276234 (Journal of medicinal chemistry, 2019)
